Assay results as given in ChEMBL document CHEMBL4513216, “Probing the Open Global Health Chemical Diversity Library for Multistage-Active Starting Points for Next-Generation Antimalarials” (ACS Infect Dis, 2020).

Test: Toxicity liver stage against HepG2, at 10uM
Format: cell-based
Design: test concentration 10 uM, cell line HepG2-A16-CD81EGFP
Conditions: human, HepG2-A16-CD81EGFP cells; read-out: INHIBITION
In short: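 Uninfected HepG2-A16-CD81EGFP cells, 3 × 10^3 per well, 1536-well, plated on prespotted compound at 10 μM final, parasite-free screening media added to match infected plates; puromycin 10 μM positive, DMSO 0.5% negative; run in parallel with 48 h PbLuc assay at 37 °C, 5% CO2; viability by CellTiter-Glo luminescence, normalized to controls.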

| SMILES | cytotoxicity at 10 µM |
| --- | --- |
| COc1cc(C2CC(=O)Nc3c2cnn3C)ccc1O (stereo unspecified) | 45.5% |
| O=C1CC(NS(=O)(=O)c2cccc(F)c2)CN1 (stereo unspecified) | -5.89% |
| CN(C)c1cccc(C(=O)N2CCCSCC2CN2CCCC2)c1 (stereo unspecified) | 7.03% |
| CCC(CNC(=O)C1CCC1)(OC)c1ccccc1 (stereo unspecified) | 1.95% |
| CCNC(=O)NCC(CC)(OC)c1ccccc1 (stereo unspecified) | 2.05% |
| NC(=O)C1CCN(C(=O)CCn2ccc3ccc(Br)cc32)CC1 | -5.85% |
| CCc1ccccc1NC(=O)N1CCn2cnc(COC)c2C1 | -11.8% |
| COc1cc2cc(C(=O)NCCC(=O)O)n(C)c2c(OC)c1OC | 4.76% |
| Cc1nc(C(=O)N2CCc3[nH]nc(Nc4ccccc4)c3C2)co1 | 6.11% |
| CCC(=O)N1CCCCC1c1nc(O)c2c(n1)CN(S(C)(=O)=O)CC2 (stereo unspecified) | 5% |
| CC1(Cc2ccc(F)cc2)Cc2cc(C(=O)NCCO)ccc2O1 (stereo unspecified) | -2.89% |
| CCc1noc(CCC(=O)N2CCC(c3ccn[nH]3)C2)n1 (stereo unspecified) | 6.03% |
| Cc1ccc2c(c1)c(C)cc(=O)n2CC(=O)O | 3.1% |
| CN1C(=O)CO[C@H]2CCN(C(=O)Cc3ccc4c(c3)CCCC4)CC[C@@H]21 | 4.45% |
| C[C@@]1(O)CCN(C2CCOCC2)C[C@H]1n1ccc(=O)[nH]c1=O | 4% |
| CC(C)c1ncc(CN2CCC(c3n[nH]cc3C(=O)N(C)C)C2)cn1 (stereo unspecified) | 2.27% |
| CC(=O)N1CCOC(c2cncc(CCC(N)=O)n2)C1 (stereo unspecified) | -2.74% |
| c1ccc(CN2CCN(Cc3cnc(C4CCCCO4)nc3)CC2)cc1 (stereo unspecified) | -1.71% |
| Cc1nc(C)c(C(=O)N2CCCC(c3cnccn3)C2)s1 (stereo unspecified) | -20.6% |
| CS(=O)(=O)c1cn[nH]c1C1CCCCN1C(=O)c1cncs1 (stereo unspecified) | -19.1% |
| CCS(=O)(=O)N1CCN(C(C)(C)CO)CC1 | -2.48% |
| N#Cc1ccc(F)c(CNc2ccc(F)cc2OCCO)c1 | -1.98% |
| COc1ccc(CCNc2cc(-c3nc(C)no3)ccn2)cc1OC | 3.39% |

| SMILES | cytotoxicity at 10 µM |
| --- | --- |
| CC(C)CN(c1cn[nH]c1)S(=O)(=O)c1cccc(C#N)c1 | 8.75% |
| CC(Oc1cccc(Cl)c1)C(=O)Nc1cnn(CC(=O)NC2CC2)c1 (stereo unspecified) | 1.73% |
| CCCN(CC1COc2ccccc2O1)C(=O)c1ncoc1CC (stereo unspecified) | -42.2% |
| CC(CO)NC(=O)Nc1ccc(Cl)cc1OCC(F)(F)F (stereo unspecified) | 5.32% |
| COc1ccc(OC)c(CNCc2c(C)nc3sc(C)cn23)c1 | 7.06% |
| COC(=O)C(C)CN(Cc1ccccc1)C(=O)CN1CCCNC1=O (stereo unspecified) | 0.124% |
| COc1ccccc1N1CCCC(NC(=O)Nc2cccnc2)C1 (stereo unspecified) | 9.86% |
| CNC(=O)NC(=O)CNc1cc(C(=O)OC)cc(C(F)(F)F)c1 | -0.0264% |
| COc1ccc(Cl)cc1NC(=O)CCNc1ccc(C#N)cn1 | 2.59% |
| COCCN(CCC#N)S(=O)(=O)c1ccc(F)cc1F | -3.54% |
| CCNC(=O)NC(=O)CN1CCCC1c1nc(C2CCCCC2)co1 (stereo unspecified) | 8.08% |
| COc1cc(C(=O)N(C)Cc2nccn2CC(F)(F)F)ccc1C | -4.24% |
| Cc1cc(C(=O)CN(Cc2cccnc2)CC2CCCO2)c(C)[nH]1 (stereo unspecified) | -1.26% |
| CC(NCCN1CCN(C(=O)C2CCCC2)CC1)c1ccccn1 (stereo unspecified) | -2.17% |
| COc1ccccc1C1(CNc2cc(C(=O)N(C)C)ccn2)CC1 | -1.6% |
| CCOCc1ccccc1NC(=O)NCC(C)(O)c1ccsc1 (stereo unspecified) | -1.09% |
| O=C(Nc1cc(C2CCOCC2)[nH]n1)c1cc[nH]n1 | -3.43% |
| N#Cc1ccsc1C(=O)N1CCCCC1Cn1cccn1 (stereo unspecified) | 3.36% |
| CCC1c2ccccc2CCN1C(=O)c1ccnc(C(=O)OC)c1 (stereo unspecified) | -2.72% |
| O=C(Cn1cncn1)NCC1(O)CCCc2ccccc21 (stereo unspecified) | -54.8% |
| O=C1N(CC2CC2)C(c2c[nH]nc2-c2cccnc2)NC12CCCC2 (stereo unspecified) | -2.16% |
| Cc1nc(CNC(=O)CCN2CCN(c3ccccc3)CC2)oc1C | -4.04% |
| CCNC(=O)N(Cc1ccoc1)C1CCCCC1 | -0.986% |

| SMILES | cytotoxicity at 10 µM |
| --- | --- |
| CC(C)(C)NC(=O)NC(=O)CNc1c(F)cccc1N1CCCC1 | 12.2% |
| CC(C)N(C)CCNC(=O)NCc1ccccc1-n1cccn1 | -7.57% |
| CCN(CC1CN(Cc2ncc[nH]2)CCO1)c1cccnn1 (stereo unspecified) | 1.31% |
| O=C1CN(Cc2nnc(-c3ccc(Br)o3)o2)CCN1 | 13.5% |
| CC(C#N)CSc1ccccc1NCC(=O)Nc1ccc(F)cc1 (stereo unspecified) | 8.19% |
| CC(C)(C)c1n[nH]c(C2CN(C(=O)c3csnn3)CCO2)n1 (stereo unspecified) | -2.44% |
| Cc1ccc(CCNC(=O)N2CCCC(Cc3nccn3C)C2)cn1 (stereo unspecified) | -9.26% |
| CCc1cc(NCCN2CCNC2=O)n2nc(C)c(C)c2n1 | -5.81% |
| COc1cccc(OCC2CCCN(C(=O)CCc3cc(O)no3)C2)c1 (stereo unspecified) | 0.611% |
| O=C(c1ccc2c(c1)CCC2)N1CCN(c2ccc(Cl)cn2)CC1 | -2.27% |
| Cc1cc(C)n(Cc2cc(C(=O)N3CCCC3c3nccs3)n[nH]2)n1 (stereo unspecified) | -5.08% |
| O=C1NCCN(Cc2ccoc2)C1CC(=O)N1CCc2sccc2C1 (stereo unspecified) | -3.45% |
| CC1=C(C(=O)N2CCOC(Cc3cccc(C(F)(F)F)c3)C2)OCCO1 (stereo unspecified) | 5.31% |
| Cc1cccc(=O)n1CCCNc1nc(N(C)C)nc2c1CCNC2 | -0.545% |
| Cc1nn(C)c2nc(-c3ccccn3)nc(NCCC3CCCN3C)c12 (stereo unspecified) | 1.91% |
| CCC(=O)Nc1ccc(OCC(=O)N(C)C(C)c2ccon2)cc1 (stereo unspecified) | 5.22% |
| CN(C)CC(=O)NC1CC(=O)N(CCc2ccccc2)C1 (stereo unspecified) | -1.73% |
| CN(CCCc1cnn(C)c1)C(=O)Nc1cccc(C#N)c1 | -0.828% |
| CNc1ncc(CN(C)C(=O)CCc2cc3n(n2)CCCNC3)cn1 | -13.5% |
| CC(C)[C@H]1CN(c2ccncc2)C[C@@H]1NC(=O)C1(C#N)CCOCC1 | -9.21% |
| COC(=O)c1cc(OCC2CCC2)cc(C(=O)N[C@H]2CCCC[C@@H]2O)c1 | -2.94% |
| CCc1ccc2nc(C)cc(C(=O)NCc3csc(N(C)C)n3)c2c1 | 2.64% |
| CC(=O)NCc1cc2n(n1)CCN(Cc1cccc(Cl)c1F)C2 | 7.65% |

| SMILES | cytotoxicity at 10 µM |
| --- | --- |
| O=C(NCCSc1ccccc1)[C@H]1CNC[C@H](C(=O)N2CCOCC2)C1 | -1.97% |
| CCNC(=O)N1CCC(Cc2cccc(C(N)=O)c2)C1 (stereo unspecified) | 2.92% |
| CC(O)C(=O)N1CCC(c2nccn2Cc2cscn2)CC1 (stereo unspecified) | 0.557% |
| CCC1CN(C(=O)c2cccc(O)c2)CCC(=O)N1Cc1ccccc1 (stereo unspecified) | 6.78% |
| Cc1ccc2c(c1)c(CNC(C)Cn1nc(C)cc1C)nn2C (stereo unspecified) | -10.5% |
| COC1CCN(C(=O)Cn2cccc(C(F)(F)F)c2=O)C1 (stereo unspecified) | 2.23% |
| COc1ccc(Cc2ncc3c(n2)CN(C(=O)C(C)(C)OC)C3)cc1 | -1.24% |
| CS(=O)(=O)CC(=O)N(CCN1CCOCC1)Cc1ccco1 | 3.11% |
| O=C(NCC1=CCCCC1)C(c1cccnc1)N1CCOCC1 (stereo unspecified) | -8.4% |
| CCc1nc(N2CCCC(CCCOC)(C(=O)O)C2)ncc1C (stereo unspecified) | 3.43% |
| CC(C)N1CCC(CC(=O)NCCc2cc(O)ncn2)CC1 | 6.36% |
| CC(C)n1ccnc1CN1CCCN(C(=O)c2cnn(C)c2)CC1 | -22.4% |
| O=C(NCc1ccncc1)Nc1cc(C(F)(F)F)c[nH]c1=O | -9.86% |
| O=C(NCCCNc1ccc(C(F)(F)F)cn1)c1ccccc1 | -6.07% |
| NC(=O)C1CCN(C(=O)NCc2cccnc2OC2CCCC2)C1 (stereo unspecified) | -7.12% |
| NC(=O)COc1cccc(CN2CCc3cncnc3C2)c1 | -12.9% |
| Cn1ccnc1CN1CCCN(Cc2noc(C3CC3)n2)CC1 | -3.33% |
| CCOc1ccnc(N2CCN(C(=O)c3c(CC)noc3C)CC2)n1 | -5.43% |
| CNC(=O)CCNC(=O)c1cc(C)n(-c2cccc(OC)c2)c1C | -10.2% |
| CN(Cc1noc(C2CC2)n1)C1CCN(CCc2cnn(C)c2)C1 (stereo unspecified) | -0.222% |
| O=C(Cc1csc(-c2ccco2)n1)N1CCCC1Cn1cccn1 (stereo unspecified) | -11.2% |
| CCN(Cc1nc2c(cnn2C)c(=O)[nH]1)c1cccc(C)c1 | -7.09% |
| COc1ccc(COCC(O)CNC(=O)Cc2ccc(C)cc2)cc1 (stereo unspecified) | -5.62% |

| SMILES | cytotoxicity at 10 µM |
| --- | --- |
| CCN1CCC(NC(=O)CN2CCCC2Cn2cc(C)cn2)CC1 (stereo unspecified) | -8.84% |
| CCn1c(C(=O)N2CCN(C(=O)NC(C)C)CC2)cc2ccccc21 | -1.94% |
| CCc1ccccc1-n1cc(O)c(C(=O)N2CCCCC2)n1 | 0.495% |
| Cc1ccc(-c2nc(CNCCn3cccn3)cs2)o1 | -5.9% |
| N#CC1(C(=O)N2CCN(Cc3ccon3)CC2)CCC1 | -5.97% |
| COc1ccc(C2=CCN(C(=O)CN(C)CC(N)=O)CC2)cc1 | -9.19% |
| Cc1ccc(CNC(=O)CCSCc2csc(C)n2)cn1 | -10% |
| Cc1ccc(N2CCCN(C(=O)c3c(C)oc(C)c3C)CC2)nn1 | 5.46% |
| Cc1ccc(NC2CCN(C(=O)c3n[nH]c4ccccc34)CC2)nn1 | 2.96% |
| O=C(NCCCn1cncn1)NCC(c1ccco1)N1CCCCC1 (stereo unspecified) | 0.987% |
| Cc1cnn(CC2CCCCN2C(=O)c2ccc3nnc(C)n3c2)c1 (stereo unspecified) | 7.87% |
| COc1cc(CN(C)[C@@H]2COC[C@H]2c2ccc(F)cc2)cc(OC)c1 | 7.67% |
| NCC(=O)N1CCCC1c1n[nH]cc1-c1ccccc1F (stereo unspecified) | 2.37% |
| CCc1nc(CNC(C)c2cccc(N3CCCC3=O)c2)cs1 (stereo unspecified) | 7.28% |
| CO[C@H]1CCN(S(=O)(=O)c2cn(C)cn2)[C@H]1Cc1cnn(C)c1 | 2.63% |
| Cc1ccc2c(c1)C1(CCN(C(=O)C3CC3)CC1)CC2N1CCOCC1 (stereo unspecified) | -128% |
| COc1ccc(F)cc1C(=O)N1C[C@@H]2CC[C@H]1CN(c1ncccn1)C2 | 4.24% |
| Cc1nc[nH]c1CN1C[C@H]2CC[C@@H](C1)N(C(=O)c1cnn(C)c1)C2 | 2.42% |
| COCC1N(S(=O)(=O)c2cn(C)cn2)C2CCC1(O)CC2 (stereo unspecified) | -2.04% |
